Converted amounts (≈) assume the structure as drawn. Blank lines part the entries; values can stand above or below the compound they belong to.
Assays:
[1] = target: Sodium channel protein type 1 subunit alpha (Homo sapiens) (UniProt P35498); assay: Activation of human Nav1.1 expressed in T-Rex-CHO cells assessed as change in decay time constant of channel currents at 3 uM at holding potential of -120 mV by automated patch-clamp electrophysiology assay relative to control; format: cell-based
Method in brief: (§1)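 Human Nav1.1 stably expressed in CHO cells; inactivation current decay time constant (tau) measured on IonWorks automated patch platform; tau given as % of control; mean of N=5 unless noted, standard deviation reported.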

[2] = target: Sodium channel protein type 1 subunit alpha (Homo sapiens) (UniProt P35498); assay: Activation of human Nav1.1 expressed in T-Rex-CHO cells assessed as change in decay time constant of channel currents at 10 uM at holding potential of -120 mV by automated patch-clamp electrophysiology assay relative to control; format: cell-based; method in brief: as §1
[3] = target: Sodium channel protein type 1 subunit alpha (Homo sapiens) (UniProt P35498); assay: Activation of human Nav1.1 expressed in T-Rex-CHO cells assessed as change in decay time constant of channel currents at 1 uM by Q-patch assay relative to control; format: cell-based
Method in brief: (§2)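 Human Nav1.1 in CHO cells, Q-patch automated patch clamp; current decay time constant (tau) and top current ratio expressed as % of control; mean of N=4 unless noted, standard deviation reported.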

[4] = target: Sodium channel protein type 1 subunit alpha (Homo sapiens) (UniProt P35498); assay: Activation of human Nav1.1 expressed in T-Rex-CHO cells assessed as change in decay time constant of channel currents at 0.3 uM by Q-patch assay relative to control; format: cell-based; method in brief: as §2
[5] = target: Sodium channel protein type 1 subunit alpha (Homo sapiens) (UniProt P35498); assay: Activation of human Nav1.1 expressed in T-Rex-CHO cells assessed as change in decay time constant of channel currents at 1 uM at holding potential of -120 mV by automated patch-clamp electrophysiology assay relative to control; format: cell-based; method in brief: as §1
[6] = target: Sodium channel protein type 1 subunit alpha (Homo sapiens) (UniProt P35498); assay: Activation of human Nav1.1 expressed in T-Rex-CHO cells assessed as change in top peak current at 1 uM by Q-patch assay relative to control; format: cell-based; method in brief: as §2
[7] = target: Sodium channel protein type 1 subunit alpha (Homo sapiens) (UniProt P35498); assay: Activation of human Nav1.1 expressed in T-Rex-CHO cells assessed as change in decay time constant of channel currents at 0.3 uM at holding potential of -120 mV by automated patch-clamp electrophysiology assay relative to control; format: cell-based; method in brief: as §1
[8] = target: Sodium channel protein type 1 subunit alpha (Homo sapiens) (UniProt P35498); assay: Activation of human Nav1.1 expressed in T-Rex-CHO cells assessed as change in decay time constant of channel currents at 0.03 uM by Q-patch assay relative to control; format: cell-based; method in brief: as §2
[9] = target: Sodium channel protein type 1 subunit alpha (Homo sapiens) (UniProt P35498); assay: Activation of human Nav1.1 expressed in T-Rex-CHO cells assessed as change in decay time constant of channel currents at 0.1 uM by Q-patch assay relative to control; format: cell-based; method in brief: as §2
human MDR1 = assay: Efflux ratio of permeability across pig LLC-PK1 cells expressing human MDR1 at 1 uM after 1 hr by LC-MS/MS analysis; format: ADME, cell-based, Sus scrofa
Method in brief: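 Efflux ratio measured in LLC-PK1 cells over-expressing human MDR1, substrate at 1 μM.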

[10] = Drug uptake in mouse plasma at 30 mg/kg, ip measured at 1 hr by LC-MS/MS analysis; format: ADME, organism-based
Method in brief: (§3)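 Mice dosed 30 mg/kg intraperitoneally; plasma and brain levels measured 1 h post-dose; brain/plasma ratio computed from total concentrations in brain and plasma.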

[11] = Drug uptake in mouse brain at 30 mg/kg, ip measured at 1 hr by LC-MS/MS analysis; format: ADME, organism-based; conditions: read-out: Drug uptake; method in brief: as §3
[12] = Ratio of drug level in brain to plasma in mouse at 30 mg/kg, ip measured at 1 hr by LC-MS/MS analysis; format: ADME, organism-based; conditions: brain and plasma; method in brief: as §3
[13] = Fraction unbound in mouse brain at 30 mg/kg, ip measured at 1 hr by LC-MS/MS analysis; format: ADME, organism-based
Method in brief: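 Brain protein binding ratio determined for brain exposure study in mice given 30 mg/kg i.p., sampled at 1 h.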

[14] = Free drug level in mouse brain at 30 mg/kg, ip measured at 1 hr by LC-MS/MS analysis; format: ADME, organism-based; conditions: in vivo
Method in brief: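 Free brain concentration derived from total brain level 1 h after 30 mg/kg i.p. in mice and the brain protein binding ratio.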

[15] = target: Sodium channel protein type 2 subunit alpha (Homo sapiens) (UniProt Q99250); assay: Activation of human Nav1.2 expressed in T-Rex-CHO cells assessed as change in decay time constant of channel currents at 1 uM at holding potential of -120 mV by automated patch-clamp electrophysiology assay relative to control; format: cell-based
[16] = target: Sodium channel protein type 3 subunit alpha (Homo sapiens) (UniProt Q9NY46); assay: Activation of human Nav1.3 expressed in CHO cells assessed as change in decay time constant of channel currents at 1 uM at holding potential of -120 mV by automated patch-clamp electrophysiology assay relative to control; format: cell-based
[17] = target: T1, Sodium channel protein type 5 subunit alpha (Homo sapiens, UniProt Q14524); assay: Activation of human Nav1.5 expressed in T-Rex-CHO cells assessed as change in decay time constant of channel currents at 1 uM at holding potential of -120 mV by automated patch-clamp electrophysiology assay relative to control; format: cell-based
[18] = target: Sodium channel protein type 8 subunit alpha (Homo sapiens) (UniProt Q9UQD0); assay: Activation of human Nav1.6 expressed in T-Rex-CHO cells assessed as change in decay time constant of channel currents at 1 uM at holding potential of -120 mV by automated patch-clamp electrophysiology assay relative to control; format: cell-based
[19] = target: Sodium channel protein type 2 subunit alpha (Homo sapiens) (UniProt Q99250); assay: Activation of human Nav1.2 expressed in T-Rex-CHO cells assessed as change in peak current at 1 uM by Q-patch assay relative to control; format: cell-based
[20] = target: Sodium channel protein type 3 subunit alpha (Homo sapiens) (UniProt Q9NY46); assay: Activation of human Nav1.3 expressed in CHO cells assessed as change in peak current at 1 uM by Q-patch assay relative to control; format: cell-based
[21] = target: T1, Sodium channel protein type 5 subunit alpha; assay: Activation of human Nav1.5 expressed in T-Rex-CHO cells assessed as change in peak current at 1 uM by Q-patch assay relative to control; format: cell-based
[22] = target: Sodium channel protein type 8 subunit alpha (Homo sapiens) (UniProt Q9UQD0); assay: Activation of human Nav1.6 expressed in T-Rex-CHO cells assessed as change in peak current at 1 uM by Q-patch assay relative to control; format: cell-based
[23] = target: Sodium channel protein type 1 subunit alpha (Homo sapiens) (UniProt P35498); assay: Activation of human Nav1.1 expressed in T-Rex-CHO cells assessed as change in decay time constant of channel currents at 30 uM at holding potential of -120 mV by automated patch-clamp electrophysiology assay relative to control; format: cell-based; method in brief: as §1
[24] = target: Sodium channel protein type 1 subunit alpha (Homo sapiens) (UniProt P35498); assay: Activation of human Nav1.1 expressed in T-Rex-CHO cells assessed as change in decay time constant of channel currents at 3 uM by Q-patch assay relative to control; format: cell-based; method in brief: as §2
[25] = target: Sodium channel protein type 1 subunit alpha (Homo sapiens) (UniProt P35498); assay: Activation of human Nav1.1 expressed in T-Rex-CHO cells assessed as change in decay time constant of channel currents at 10 uM by Q-patch assay relative to control; format: cell-based; method in brief: as §2
[26] = 1-octanol/water partition co-efficient, log D of the compound at pH 7.4 by chromatographic analysis; format: physicochemical
[27] = Aqueous solubility of compound at pH 6.8 by UV absorbance method; format: physicochemical; conditions: buffer
Method in brief: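 Solubility determined at pH 6.8.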

[28] = target: Sodium channel protein type 1 subunit alpha (Homo sapiens) (UniProt P35498); assay: Activation of human Nav1.1 expressed in T-Rex-CHO cells assessed as change in top peak current at 3 uM by Q-patch assay relative to control; format: cell-based; method in brief: as §2
[29] = target: Sodium channel protein type 1 subunit alpha (Homo sapiens) (UniProt P35498); assay: Activation of human Nav1.1 expressed in T-Rex-CHO cells assessed as change in top peak current at 10 uM by Q-patch assay relative to control; format: cell-based; method in brief: as §2

T1 sequence (Q14524 whole entry): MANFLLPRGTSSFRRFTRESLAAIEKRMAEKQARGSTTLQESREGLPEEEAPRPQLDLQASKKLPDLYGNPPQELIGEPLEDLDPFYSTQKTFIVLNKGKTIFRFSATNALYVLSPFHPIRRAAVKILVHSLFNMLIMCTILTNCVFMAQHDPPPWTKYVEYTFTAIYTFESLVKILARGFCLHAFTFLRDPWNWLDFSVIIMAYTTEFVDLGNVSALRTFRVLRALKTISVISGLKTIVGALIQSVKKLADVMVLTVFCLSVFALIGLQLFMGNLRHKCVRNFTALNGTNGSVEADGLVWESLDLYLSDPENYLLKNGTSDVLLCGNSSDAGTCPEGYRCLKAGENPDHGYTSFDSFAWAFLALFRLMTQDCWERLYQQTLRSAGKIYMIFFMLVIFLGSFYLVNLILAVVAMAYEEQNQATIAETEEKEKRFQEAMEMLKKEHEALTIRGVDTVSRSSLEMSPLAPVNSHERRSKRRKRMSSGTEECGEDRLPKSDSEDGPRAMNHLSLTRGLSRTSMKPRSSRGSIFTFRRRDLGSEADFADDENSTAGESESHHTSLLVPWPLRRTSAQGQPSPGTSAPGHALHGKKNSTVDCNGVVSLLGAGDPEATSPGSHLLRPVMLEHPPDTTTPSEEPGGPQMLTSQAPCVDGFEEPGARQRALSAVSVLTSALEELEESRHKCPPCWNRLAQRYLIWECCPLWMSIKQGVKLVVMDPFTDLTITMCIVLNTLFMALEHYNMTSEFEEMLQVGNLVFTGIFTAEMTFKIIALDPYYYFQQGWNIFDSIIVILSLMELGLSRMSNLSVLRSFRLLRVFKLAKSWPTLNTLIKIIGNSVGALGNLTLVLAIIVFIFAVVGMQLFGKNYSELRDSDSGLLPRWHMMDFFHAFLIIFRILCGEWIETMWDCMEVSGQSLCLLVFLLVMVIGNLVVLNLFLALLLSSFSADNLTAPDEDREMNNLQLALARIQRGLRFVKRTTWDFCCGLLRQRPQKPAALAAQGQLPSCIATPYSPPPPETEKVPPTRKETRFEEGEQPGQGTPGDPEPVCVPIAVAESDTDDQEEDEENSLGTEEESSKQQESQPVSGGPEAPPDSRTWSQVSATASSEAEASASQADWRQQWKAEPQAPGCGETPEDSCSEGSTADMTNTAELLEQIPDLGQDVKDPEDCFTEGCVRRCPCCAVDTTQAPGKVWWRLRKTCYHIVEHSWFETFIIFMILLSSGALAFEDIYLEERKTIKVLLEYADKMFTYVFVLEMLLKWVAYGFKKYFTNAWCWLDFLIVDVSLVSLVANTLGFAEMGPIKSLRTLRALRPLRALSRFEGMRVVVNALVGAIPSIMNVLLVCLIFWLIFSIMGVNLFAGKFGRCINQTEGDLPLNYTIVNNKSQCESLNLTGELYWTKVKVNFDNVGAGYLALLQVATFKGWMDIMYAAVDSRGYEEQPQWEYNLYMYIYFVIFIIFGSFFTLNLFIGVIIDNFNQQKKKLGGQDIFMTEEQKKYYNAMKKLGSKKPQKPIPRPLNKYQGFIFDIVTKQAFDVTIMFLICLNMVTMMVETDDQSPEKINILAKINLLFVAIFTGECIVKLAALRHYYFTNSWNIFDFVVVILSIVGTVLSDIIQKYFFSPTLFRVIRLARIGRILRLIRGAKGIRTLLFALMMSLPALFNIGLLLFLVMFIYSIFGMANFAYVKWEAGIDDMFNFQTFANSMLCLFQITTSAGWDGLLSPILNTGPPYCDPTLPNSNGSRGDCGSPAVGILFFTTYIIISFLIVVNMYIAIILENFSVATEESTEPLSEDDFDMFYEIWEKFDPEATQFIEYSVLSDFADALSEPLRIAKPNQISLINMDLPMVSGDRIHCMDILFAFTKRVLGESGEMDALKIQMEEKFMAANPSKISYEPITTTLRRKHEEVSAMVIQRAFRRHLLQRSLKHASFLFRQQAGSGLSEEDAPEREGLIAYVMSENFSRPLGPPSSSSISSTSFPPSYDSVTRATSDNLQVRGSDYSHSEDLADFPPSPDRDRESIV
Sequence of Sodium channel protein type 8 subunit alpha (Homo sapiens) (Q9UQD0 whole entry, looked up): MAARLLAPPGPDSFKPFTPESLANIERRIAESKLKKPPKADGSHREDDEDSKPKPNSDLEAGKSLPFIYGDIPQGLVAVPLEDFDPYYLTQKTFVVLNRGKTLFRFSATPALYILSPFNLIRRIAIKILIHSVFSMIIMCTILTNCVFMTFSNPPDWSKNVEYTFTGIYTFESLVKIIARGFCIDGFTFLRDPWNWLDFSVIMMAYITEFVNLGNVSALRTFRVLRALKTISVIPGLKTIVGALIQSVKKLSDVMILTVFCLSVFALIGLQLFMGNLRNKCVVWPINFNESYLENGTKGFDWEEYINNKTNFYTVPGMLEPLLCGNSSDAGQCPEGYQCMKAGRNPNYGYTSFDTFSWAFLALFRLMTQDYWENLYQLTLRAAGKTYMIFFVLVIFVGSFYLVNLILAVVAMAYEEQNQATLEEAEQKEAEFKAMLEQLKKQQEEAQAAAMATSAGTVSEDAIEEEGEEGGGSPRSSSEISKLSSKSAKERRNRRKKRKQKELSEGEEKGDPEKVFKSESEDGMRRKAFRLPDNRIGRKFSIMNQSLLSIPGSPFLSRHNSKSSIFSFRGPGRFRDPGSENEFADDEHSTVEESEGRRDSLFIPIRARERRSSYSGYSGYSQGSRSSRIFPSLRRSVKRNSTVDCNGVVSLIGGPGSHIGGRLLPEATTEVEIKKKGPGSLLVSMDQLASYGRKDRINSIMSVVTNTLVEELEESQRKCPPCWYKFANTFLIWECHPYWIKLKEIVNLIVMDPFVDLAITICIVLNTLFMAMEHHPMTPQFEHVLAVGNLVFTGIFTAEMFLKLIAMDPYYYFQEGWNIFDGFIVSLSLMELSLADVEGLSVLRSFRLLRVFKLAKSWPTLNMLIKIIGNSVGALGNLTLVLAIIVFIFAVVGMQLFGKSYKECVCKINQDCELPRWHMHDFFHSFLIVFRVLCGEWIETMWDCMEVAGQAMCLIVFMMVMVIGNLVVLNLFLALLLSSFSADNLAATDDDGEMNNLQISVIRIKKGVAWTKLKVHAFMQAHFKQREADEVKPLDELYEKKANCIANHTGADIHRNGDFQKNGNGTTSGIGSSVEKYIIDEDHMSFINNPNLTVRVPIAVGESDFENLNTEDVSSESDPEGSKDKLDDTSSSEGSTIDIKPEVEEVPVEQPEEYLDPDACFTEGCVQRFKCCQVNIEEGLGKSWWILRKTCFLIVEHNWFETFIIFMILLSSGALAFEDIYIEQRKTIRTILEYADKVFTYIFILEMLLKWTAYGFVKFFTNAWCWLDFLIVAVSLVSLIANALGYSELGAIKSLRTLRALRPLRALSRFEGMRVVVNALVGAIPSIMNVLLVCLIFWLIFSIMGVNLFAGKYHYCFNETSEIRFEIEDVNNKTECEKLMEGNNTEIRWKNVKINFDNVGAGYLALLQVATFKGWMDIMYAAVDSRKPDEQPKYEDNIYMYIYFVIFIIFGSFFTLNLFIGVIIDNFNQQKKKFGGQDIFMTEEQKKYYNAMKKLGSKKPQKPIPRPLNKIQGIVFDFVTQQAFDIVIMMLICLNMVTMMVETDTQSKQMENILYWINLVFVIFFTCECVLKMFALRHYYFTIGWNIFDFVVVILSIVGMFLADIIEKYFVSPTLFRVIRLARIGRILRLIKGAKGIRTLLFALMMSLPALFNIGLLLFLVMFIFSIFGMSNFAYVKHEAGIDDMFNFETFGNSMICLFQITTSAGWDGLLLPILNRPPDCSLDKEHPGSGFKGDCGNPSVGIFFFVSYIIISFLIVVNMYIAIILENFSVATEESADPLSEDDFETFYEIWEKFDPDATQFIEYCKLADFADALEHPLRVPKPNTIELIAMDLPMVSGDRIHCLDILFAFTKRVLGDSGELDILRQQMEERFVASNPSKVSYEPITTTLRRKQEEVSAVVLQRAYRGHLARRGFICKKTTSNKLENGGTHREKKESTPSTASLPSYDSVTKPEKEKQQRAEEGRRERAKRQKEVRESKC

Structure (SMILES): CC(C)c1ccc(NC(=O)c2c(-c3cccc(F)c3)ncnc2N2CC[C@H](F)C2)cn1
Activity [1]: 271%
Activity [5]: 111%

Structure (SMILES): CC(C)c1ccc(NC(=O)c2c(-c3cc(F)ccc3F)ccnc2N2CC[C@H](F)C2)cn1
Activity [3]: 1900%
Activity [6]: 144%
Activity [7]: 176%
Activity [8]: 255%
Activity [9]: 1200%
efflux ratio at 1 h, 1 µM (human MDR1): 1
concentration at 1 h [10]: 968 ng/mL
concentration at 1 h [11]: 193 ng/g
Kp at 1 h [12]: 0.2
fraction unbound at 1 h [13]: 0.029
Drug uptake(free) [14]: 13 nM
Activity [15]: 106%
Activity [16]: 826%
Activity [17]: 108%
Activity [18]: 102%
Activity [19]: 94%
Activity [20]: 129%
Activity [21]: 94%
Activity [22]: 100%
Activity [5]: 492%

Structure (SMILES): CC(C)c1ccc(NC(=O)c2c(-c3ccccc3)ncnc2N2CC[C@H](F)C2)cn1
Activity [1]: 302%
Activity [3]: 332%
Activity [4]: 255%
Activity [5]: 102%

Structure (SMILES): CC(C)c1ccc(NC(=O)c2c(-c3cc(F)ccc3F)ncnc2N2CC[C@H](F)C2)cn1
Activity [1]: 714%
Activity [3]: 1900%
Activity [4]: 853%
Activity [7]: 135%
Activity [8]: 124%
Activity [9]: 193%
Activity [5]: 260%

Structure (SMILES): CC(C)c1ccc(NC(=O)c2c(-c3cc(F)cc(F)c3F)ncnc2N2CC[C@H](F)C2)cn1
Activity [1]: 298%
Activity [5]: 114%

Structure (SMILES): CC(C)c1ccc(NC(=O)c2c(-c3ccc(F)cc3)ncnc2N2CC[C@H](F)C2)cn1
Activity [1]: 197%
Activity [5]: 93%

The remaining lines, values ahead:

Activity [1]: 257%
Activity [2]: 342%
Activity [3]: 682%
Activity [4]: 170%
Activity [5]: 107%
Structure (SMILES): CC(C)c1ccc(NC(=O)c2c(-c3ccc(Cl)cc3)ncnc2N2CC[C@H](F)C2)cn1

Activity [1]: 111%
Activity [2]: 90%
Structure (SMILES): CC(C)c1ccc(NC(=O)c2c(-c3ccc(Cl)cc3)ncnc2N2CCC2)cn1

Activity [1]: 97%
Activity [2]: 107%
Structure (SMILES): CC(C)c1ccc(NC(=O)c2c(N3CCOCC3)ccnc2-c2ccc(Cl)cc2)cn1

Activity [1]: 313%
Activity [2]: 699%
Structure (SMILES): CC(C)c1ccc(NC(=O)c2c(-c3ccc(Cl)cc3)cncc2N2CCOCC2)cn1

Activity [1]: 110%
Activity [2]: 105%
Structure (SMILES): CC(C)c1ccc(NC(=O)c2c(-c3ccc(Cl)cc3)ncnc2N2CCCCC2)cn1

Activity [1]: 99%
Activity [2]: 102%
Activity [23]: 138%
Activity [3]: 113%
Activity [24]: 120%
Activity [25]: 179%
chromatographic logD [26]: 3.43
solubility [27]: 0.9 µg/mL (≈ 2.11 µM)
Activity [6]: 92%
Activity [28]: 86%
Activity [29]: 86%
Structure (SMILES): Cc1cc(C)c(NC(=O)c2c(-c3ccc(Cl)cc3)noc2N2CCOCC2)c(C)c1

Source: ChEMBL document CHEMBL4422659, “Discovery of novel 4-phenyl-2-(pyrrolidinyl)nicotinamide derivatives as potent Nav1.1 activators” (Bioorg Med Chem Lett, 2019)
